Data from ChEMBL document CHEMBL1949603, “Discovery of CS-0777: A Potent, Selective, and Orally Active S1P1 Agonist” (ACS Med Chem Lett, 2011).
The source made the active and inactive calls. The calls are words filed in the database; no cut-off is given here.

Key:
[1] = target: Sphingosine 1-phosphate receptor 1 (Rattus norvegicus, UniProt P48303); assay: Agonist activity at rat S1P1 receptor expressed in CHO-K1 cells by [35S]GTPgammaS binding assay; format: functional, cell-based
Outline: (§1)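 Agonist-evoked [35S]GTPγS binding was measured on human or rat S1P1 or S1P3 expressed in transfected CHO-K1 cells.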

[2] = target: Sphingosine 1-phosphate receptor 3 (Homo sapiens, UniProt Q99500); assay: Agonist activity at human S1P3R expressed in CHO-K1 cells by [35S]GTPgammaS binding assay; format: functional, cell-based; outline: as §1
Sequence of Sphingosine 1-phosphate receptor 3 (Q99500 whole entry): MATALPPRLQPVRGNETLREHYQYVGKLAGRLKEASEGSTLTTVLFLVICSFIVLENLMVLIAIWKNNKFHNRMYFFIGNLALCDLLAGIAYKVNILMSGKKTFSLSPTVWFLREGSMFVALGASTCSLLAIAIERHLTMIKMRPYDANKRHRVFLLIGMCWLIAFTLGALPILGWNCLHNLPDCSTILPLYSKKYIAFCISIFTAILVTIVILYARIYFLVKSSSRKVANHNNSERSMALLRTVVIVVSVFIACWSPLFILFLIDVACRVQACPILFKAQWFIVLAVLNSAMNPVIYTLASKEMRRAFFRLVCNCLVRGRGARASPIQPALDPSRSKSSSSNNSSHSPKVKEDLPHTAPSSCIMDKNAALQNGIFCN

Rattus norvegicus [3] = species on record: Rattus norvegicus; assay: Selectivity ratio of EC50 for rat S1P3R to EC50 for rat S1P1R; outline: as §1
[4] = Agonist activity at rat S1P3R expressed in CHO-K1 cells by [35S]GTPgammaS binding assay; format: functional, cell-based; outline: as §1
[5] = target: Sphingosine 1-phosphate receptor 5 (Homo sapiens, UniProt Q9H228); assay: Agonist activity at human S1P5R; format: functional
Sequence of Sphingosine 1-phosphate receptor 5 (Q9H228 whole entry): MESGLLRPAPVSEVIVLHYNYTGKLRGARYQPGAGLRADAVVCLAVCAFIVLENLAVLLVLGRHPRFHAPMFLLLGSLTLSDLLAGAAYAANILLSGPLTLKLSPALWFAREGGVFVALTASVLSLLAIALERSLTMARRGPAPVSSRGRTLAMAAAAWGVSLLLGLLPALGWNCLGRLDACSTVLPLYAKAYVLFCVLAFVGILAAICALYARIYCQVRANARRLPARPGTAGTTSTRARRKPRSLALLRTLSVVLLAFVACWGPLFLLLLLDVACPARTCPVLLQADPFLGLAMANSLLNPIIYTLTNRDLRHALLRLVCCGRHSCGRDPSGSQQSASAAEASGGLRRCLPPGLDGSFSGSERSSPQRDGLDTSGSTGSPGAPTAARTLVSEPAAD

Homo sapiens = species on record: Homo sapiens; assay: Selectivity ratio of EC50 for human S1P3R to EC50 for human S1P1R; outline: as §1
[6] = target: Sphingosine 1-phosphate receptor 1 (Homo sapiens, UniProt P21453); assay: Agonist activity at human S1P1 receptor expressed in CHO-K1 cells by [35S]GTPgammaS binding assay; format: functional, cell-based; outline: as §1
Sequence of Sphingosine 1-phosphate receptor 1 (Homo sapiens, UniProt P21453) (P21453 whole entry): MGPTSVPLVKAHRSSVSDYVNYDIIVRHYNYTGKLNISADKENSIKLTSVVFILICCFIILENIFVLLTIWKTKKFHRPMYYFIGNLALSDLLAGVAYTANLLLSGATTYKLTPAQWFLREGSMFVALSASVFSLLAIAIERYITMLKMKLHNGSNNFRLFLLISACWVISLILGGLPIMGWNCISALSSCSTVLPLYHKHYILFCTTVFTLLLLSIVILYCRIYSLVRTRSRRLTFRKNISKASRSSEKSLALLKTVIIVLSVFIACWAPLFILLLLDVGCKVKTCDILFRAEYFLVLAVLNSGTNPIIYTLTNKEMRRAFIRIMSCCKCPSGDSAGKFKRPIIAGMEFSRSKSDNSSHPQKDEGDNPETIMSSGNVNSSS

[7] = target: Sphingosine 1-phosphate receptor 2 (Homo sapiens) (UniProt O95136); assay: Binding affinity to human S1P2R
Sequence of Sphingosine 1-phosphate receptor 2 (Homo sapiens) (O95136 whole entry): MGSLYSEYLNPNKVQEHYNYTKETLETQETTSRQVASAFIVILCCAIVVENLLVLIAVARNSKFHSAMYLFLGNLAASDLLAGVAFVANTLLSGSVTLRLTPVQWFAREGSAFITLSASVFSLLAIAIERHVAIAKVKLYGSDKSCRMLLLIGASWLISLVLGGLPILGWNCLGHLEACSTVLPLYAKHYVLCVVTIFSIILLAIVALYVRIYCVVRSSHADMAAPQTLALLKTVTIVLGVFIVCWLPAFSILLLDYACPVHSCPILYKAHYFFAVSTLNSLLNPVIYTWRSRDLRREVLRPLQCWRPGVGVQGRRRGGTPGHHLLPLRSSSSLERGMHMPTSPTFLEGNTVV

[8] = Half life in Sprague-Dawley rat at 0.1 mg/kg, po; format: ADME, organism-based; set-up: dose 0.1 mg/kg, route oral; conditions: in vivo
Outline: (§2)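 Male Sprague−Dawley rats given one oral dose of parent drug at 0.1 or 1 mg/kg. Blood levels of parent and phosphate metabolite were measured over time. Bioavailability of the phosphate is the ratio of its AUC after oral dosing to its AUC after intravenous parent dosing at the same dose. Values are mean ± SD of four animals.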

Rattus norvegicus [9] = assay: Reduction of cumulative disease score in Lewis rat EAE model at 0.1 mg/kg, po administered daily for 20 days measured after 8 to 21 days relative to control; format: functional, organism-based; set-up: dose 0.1 mg/kg
Outline: (§3)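 EAE was induced in 6-week-old female Lewis rats by injecting guinea pig myelin basic protein fragment 68−82 with adjuvant into both hind footpads on day 0. Dosing was oral, daily on days 0–20 (0.01–1 mg/kg). Clinical score (0–6 scale) was recorded daily on days 8–21 and summed to a cumulative score. Analysis used a nonparametric Dunnett test versus vehicle.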

[10] = Oral bioavailability in Sprague-Dawley rat at 1 mg/kg; format: ADME, organism-based; conditions: in vivo; outline: as §2
Rattus norvegicus [11] = assay: Lymphopenic activity in Lewis rat assessed as reduction in blood lymphocyte counts at 1 mg/kg, po after 12 hrs relative to control; format: functional; set-up: scale not given: the % may be the effect or the level left
Outline: (§4)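 Lewis rats received one oral dose of 0.1 or 1 mg/kg in 1% MC vehicle. Lymphocytes were counted by automatic hemacytometer and expressed relative to vehicle controls. n = 5 per group, mean ± SE.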

Rattus norvegicus [12] = assay: Cmax in Sprague-Dawley rat assessed as CS-0777-phosphate at 1 mg/kg, po; format: ADME, organism-based; set-up: dose 1 mg/kg, route oral; conditions: in vivo; outline: as §2
Rattus norvegicus [13] = assay: Cmax in Sprague-Dawley rat assessed as CS-0777-phosphate at 0.1 mg/kg, po; format: ADME, organism-based; set-up: dose 0.1 mg/kg, route oral; conditions: in vivo; outline: as §2
Rattus norvegicus [14] = assay: Oral bioavailability in Sprague-Dawley rat assessed as CS-0777-phosphate at 0.1 mg/kg; format: ADME, organism-based; conditions: in vivo; outline: as §2
[15] = Cmax in Sprague-Dawley rat at 0.1 mg/kg, po; format: ADME, organism-based; set-up: dose 0.1 mg/kg, route oral; conditions: in vivo; outline: as §2
Rattus norvegicus [16] = assay: Half life in Sprague-Dawley rat assessed as CS-0777-phosphate at 0.1 mg/kg, po; format: ADME, organism-based; set-up: dose 0.1 mg/kg, route oral; conditions: in vivo; outline: as §2
[17] = Half life in Sprague-Dawley rat at 1 mg/kg, po; format: ADME, organism-based; set-up: dose 1 mg/kg, route oral; conditions: in vivo; outline: as §2
[18] = Volume of distribution at steady state in Sprague-Dawley rat at 0.1 mg/kg, iv; format: ADME, organism-based; set-up: dose 0.1 mg/kg, route intravenous; conditions: in vivo, read-out: Vdss
Outline: (§5)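 Clearance and steady-state volume of distribution were calculated from blood data after intravenous dosing of the parent drug to male Sprague−Dawley rats at 0.1 or 1 mg/kg. Values are mean ± SD of four animals.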

[19] = AUC (0 to infinity) in Sprague-Dawley rat at 0.1 mg/kg, po; format: ADME, organism-based, Plasma; set-up: dose 0.1 mg/kg, route oral, time infinity; conditions: blood; outline: as §2
Rattus norvegicus [20] = assay: Lymphopenic activity in Lewis rat assessed as recovery of blood lymphocytes at 0.1 mg/kg, po after 48 hrs relative to control; format: functional; outline: as §4
[21] = Tmax in Sprague-Dawley rat at 1 mg/kg, po; format: ADME, organism-based; set-up: dose 1 mg/kg, route oral; conditions: in vivo; outline: as §2
Rattus norvegicus [22] = assay: Lymphopenic activity in Lewis rat assessed as reduction in blood lymphocyte counts at 0.1 mg/kg, po after 12 hrs relative to control; format: functional; set-up: scale not given: the % may be the effect or the level left; outline: as §4
[23] = Total body clearance in Sprague-Dawley rat at 0.1 mg/kg, iv; format: ADME, organism-based; set-up: dose 0.1 mg/kg, route intravenous; conditions: in vivo; outline: as §5
[24] = Tmax in Sprague-Dawley rat at 0.1 mg/kg, po; format: ADME, organism-based; set-up: dose 0.1 mg/kg, route oral; conditions: in vivo; outline: as §2
[25] = AUC (0 to infinity) in Sprague-Dawley rat at 1 mg/kg, po; format: ADME, organism-based, Plasma; set-up: time infinity, dose 1 mg/kg, route oral; conditions: blood; outline: as §2
Rattus norvegicus [26] = assay: Lymphopenic activity in Lewis rat assessed as recovery of blood lymphocytes at 1 mg/kg, po after 48 hrs relative to control; format: functional; outline: as §4
[27] = Volume of distribution at steady state in Sprague-Dawley rat at 1 mg/kg, iv; format: ADME, organism-based; set-up: dose 1 mg/kg, route intravenous; conditions: in vivo, read-out: Vdss; outline: as §5
Rattus norvegicus [28] = assay: Tmax in Sprague-Dawley rat assessed as CS-0777-phosphate at 0.1 mg/kg, po; format: ADME, organism-based; set-up: dose 0.1 mg/kg, route oral; conditions: in vivo; outline: as §2
[29] = Total body clearance in Sprague-Dawley rat at 1 mg/kg, iv; format: ADME, organism-based; set-up: dose 1 mg/kg, route intravenous; conditions: in vivo; outline: as §5
Rattus norvegicus [30] = assay: Lymphopenic activity in Lewis rat assessed as recovery in blood lymphocyte counts at 0.1 mg/kg, po after 5 days; format: functional, organism-based; set-up: dose 0.1 mg/kg; outline: as §4
Rattus norvegicus [31] = assay: Tmax in Sprague-Dawley rat assessed as CS-0777-phosphate at 1 mg/kg, po; format: ADME, organism-based; set-up: dose 1 mg/kg, route oral; conditions: in vivo; outline: as §2
Rattus norvegicus [32] = assay: Reduction of cumulative disease score in Lewis rat EAE model at 1 mg/kg, po administered daily for 20 days measured after 8 to 21 days relative to control; format: functional, organism-based; set-up: dose 1 mg/kg; outline: as §3
Rattus norvegicus [33] = assay: Half life in Sprague-Dawley rat assessed as CS-0777-phosphate at 1 mg/kg, po; format: ADME, organism-based; set-up: dose 1 mg/kg, route oral; conditions: in vivo; outline: as §2
Rattus norvegicus [34] = assay: Lymphopenic activity in Lewis rat assessed as recovery in blood lymphocyte counts at 1 mg/kg, po after 5 days; format: functional, organism-based; set-up: dose 1 mg/kg; outline: as §4
Rattus norvegicus [35] = assay: AUC (0 to infinity) in Sprague-Dawley rat assessed as CS-0777-phosphate at 0.1 mg/kg, po; format: ADME, organism-based, Plasma; set-up: dose 0.1 mg/kg, route oral, time infinity; conditions: in vivo; outline: as §2
Rattus norvegicus [36] = assay: AUC (0 to infinity) in Sprague-Dawley rat assessed as CS-0777-phosphate at 1 mg/kg, po; format: ADME, organism-based, Plasma; set-up: time infinity, dose 1 mg/kg, route oral; conditions: in vivo; outline: as §2
[37] = Oral bioavailability in Sprague-Dawley rat at 0.1 mg/kg; format: ADME, organism-based; conditions: in vivo; outline: as §2
[38] = Cmax in Sprague-Dawley rat at 1 mg/kg, po; format: ADME, organism-based; set-up: dose 1 mg/kg, route oral; conditions: in vivo; outline: as §2
Rattus norvegicus [39] = assay: Oral bioavailability in Sprague-Dawley rat assessed as CS-0777-phosphate at 1 mg/kg; format: ADME, organism-based; conditions: in vivo; outline: as §2

Sequence of Sphingosine 1-phosphate receptor 1 (Rattus norvegicus, UniProt P48303) (P48303 whole entry): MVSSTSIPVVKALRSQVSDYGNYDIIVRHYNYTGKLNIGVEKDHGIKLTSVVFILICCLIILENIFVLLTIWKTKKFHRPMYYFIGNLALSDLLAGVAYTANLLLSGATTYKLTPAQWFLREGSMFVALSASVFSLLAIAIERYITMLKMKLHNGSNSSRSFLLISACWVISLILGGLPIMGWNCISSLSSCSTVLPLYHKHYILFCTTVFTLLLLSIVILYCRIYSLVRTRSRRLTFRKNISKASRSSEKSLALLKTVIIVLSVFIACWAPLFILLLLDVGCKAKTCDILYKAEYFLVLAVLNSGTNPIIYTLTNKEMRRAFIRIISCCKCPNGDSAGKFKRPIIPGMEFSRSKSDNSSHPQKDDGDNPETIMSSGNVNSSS

## Cc1ccc(CCCC(=O)c2ccc(CC[C@@](C)(N)COP(=O)(O)O)n2C)cc1
[1]
  EC50: 1.8 nM
[2]
  EC50: 350 nM
Rattus norvegicus [3]
  Ratio EC50: 100
[4]
  EC50: 200 nM
[5]
  EC50: 21 nM
Homo sapiens
  Ratio EC50: 320
[6]
  EC50: 1.1 nM
[7]
  Activity: inactive

## CCCCCCCCc1ccc(CC[C@](N)(CO)COP(=O)(O)O)cc1 [FTY720-P]
[1]
  EC50: 0.29 nM
[4]
  EC50: 1.3 nM
[7]
  Activity: inactive

## Cc1ccc(CCCC(=O)c2ccc(CC[C@@](C)(N)CO)n2C)cc1
[8]
  half-life: 5.4 h
Rattus norvegicus [9]
  Activity: Active
[10]
  bioavailability: 69.5%
Rattus norvegicus [11]
  Activity: 18.4%
Rattus norvegicus [12]
  Cmax: 220 ng/mL
Rattus norvegicus [13]
  Cmax: 26.4 ng/mL
Rattus norvegicus [14]
  F: 80.6%
[15]
  Cmax: 1.89 ng/mL
Rattus norvegicus [16]
  t1/2: 10.9 h
[17]
  half-life: 10.4 h
[18]
  Vd: 17.1 L/kg
[19]
  AUC(0-inf): 31.7 ng·h/mL
Rattus norvegicus [20]
  Activity: 71.5%
[21]
  Tmax: 3.25 h
Rattus norvegicus [22]
  Activity: 27.4%
[23]
  clearance: 38 mL/min/kg
[24]
  Tmax: 4.75 h
[25]
  AUC(0-inf): 346 ng·h/mL
Rattus norvegicus [26]
  Activity: 30.1%
[27]
  Vd: 18.1 L/kg
Rattus norvegicus [28]
  Tmax: 9.5 h
[29]
  clearance: 33.7 mL/min/kg
Rattus norvegicus [30]
  Activity: inactive
Rattus norvegicus [31]
  Tmax: 9 h
Rattus norvegicus [32]
  Activity: Active
Rattus norvegicus [33]
  t1/2: 11.6 h
Rattus norvegicus [34]
  Activity: inactive
Rattus norvegicus [35]
  AUC: 686 ng·h/mL
Rattus norvegicus [36]
  AUC: 6280 ng·h/mL
[37]
  bioavailability: 72.2%
[38]
  Cmax: 18.2 ng/mL
Rattus norvegicus [39]
  F: 90.8%
